Source: PubChem (several laboratories)
This is a sample that favours compounds with a hit; in the whole collection about 1.8% have one here.
DAGLB inhibitor = diacylglycerol lipase beta (human) inhibition. hit rate 0.059% among 340,000. HEK293T DAGLB membrane lysate, EnzChek fluorogenic substrate. inhibition, % at 5.17 µM. AID 504411; in the data active means inhibition above about 34%;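 further: 0% = enzyme with vehicle and 100% = wells lacking enzyme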
Target sequence (Q8NCG7 whole entry, looked up): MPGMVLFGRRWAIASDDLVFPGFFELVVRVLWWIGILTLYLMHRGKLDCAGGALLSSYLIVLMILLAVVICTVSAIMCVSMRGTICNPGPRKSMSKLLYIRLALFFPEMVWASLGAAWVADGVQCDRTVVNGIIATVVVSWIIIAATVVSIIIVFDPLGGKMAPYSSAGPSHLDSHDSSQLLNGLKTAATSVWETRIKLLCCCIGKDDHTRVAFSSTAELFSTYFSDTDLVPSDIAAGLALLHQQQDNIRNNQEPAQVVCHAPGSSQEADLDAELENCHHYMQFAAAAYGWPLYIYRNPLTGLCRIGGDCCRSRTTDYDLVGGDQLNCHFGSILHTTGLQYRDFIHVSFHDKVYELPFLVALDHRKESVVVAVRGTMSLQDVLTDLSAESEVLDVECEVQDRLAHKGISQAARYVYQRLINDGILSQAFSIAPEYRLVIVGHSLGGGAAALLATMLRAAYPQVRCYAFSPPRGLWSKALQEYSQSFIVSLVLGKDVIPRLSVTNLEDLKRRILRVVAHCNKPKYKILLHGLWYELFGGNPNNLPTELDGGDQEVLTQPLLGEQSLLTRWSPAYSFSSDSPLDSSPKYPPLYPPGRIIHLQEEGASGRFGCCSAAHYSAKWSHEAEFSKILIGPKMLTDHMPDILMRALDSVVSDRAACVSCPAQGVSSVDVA
hiPSC survival = hiPSC single-cell survival enhancement; ATPlite luminescence; 100% = ROCK inhibitor wells, 0% = DMSO; survival enhancement, % at 20 µM; hit rate 0.044% among 360,000; in the data active means survival enhancement above about 18%;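 further: cells exposed to compounds for 16 hours before the ATP read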
SKN-1 block = blocks SKN-1 activity in C. elegans; hit rate 0.49% among 360,000; inhibition, % at 21.8 µM; C. elegans VP596 Pgst-4::GFP/RFP ratio, acrylamide-induced, 24 h;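 active means interference check ratio from 0.5 to 1.5 plus GFP to RFP signal ratio inhibition reaching or exceeding a fixed threshold, cut at about 30% in these data, passing the limit was not always enough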
MT1-MMP act inh = MT1-MMP (human) activation inhibition; AID 651647; hit rate 0.061% among 360,000; HT1080 RFP-PRO-GFP cells, GFP/RFP ratio fluorescence, overnight; percent of plate control window, DMSO zero; GFP/RFP ratio change, % at 20 µM; P50281;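 active means GFP/RFP ratio change of at least 30% with cell ATP level not reduced by more than half and red fluorescence within 50% of control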
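system = RFP-PRO-GFP reporter HT1080 cells | dosing = 20 µM single dose, 1% DMSO | timing = overnight cell settling, then overnight compound exposure, 37 °C, 5% CO2 | read-out basis = GFP/RFP fluorescence ratio | controls = DMSO and RFP-L50D-GFP cell wells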
Cneo AK release = causes C. neoformans cell lysis | hit rate 0.2% among 360,000 | lysis activity, % at 15 µM | adenylate kinase release luminescence, 4 h; normalised: neutral wells 0, clomiphene wells 100;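 active means mean lysis activity across replicates of at least 80%, whatever share of replicates individually reach that level; inactive means mean lysis activity below 80%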
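Assay system: C. neoformans cells. Amount: yeast cell density of 5 × 10^6 cells/mL. Technique: AK luminescence. Buffer or medium: YPD. Times: static 4 h at 37 °C with compound, 1 h detection. Dosing: single-point compound dose. Read-out: lysis from increased AK signal.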
Ecoli rRNA inh = selective bacterial rRNA inhibition in E. coli | E. coli WT GFP vs humanized-ribosome RFP mutants, fluorescence, 24 h; active compounds read low; DMSO median 0, no signal -100 | GFP signal change (wild-type ribosome), % (no concentration beside the values) | hit rate 1.6% among 350,000 | AID 720706;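 active means significant combined selectivity score with lowered wild-type GFP, culture density cut under 30%, mutant RFP and density less affected; inactive means any of these conditions unmet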
The depositor's hits bear a star; x = no result given.

SMILES | DAGLB inhibitor | hiPSC survival | SKN-1 block | MT1-MMP act inh | Cneo AK release | Ecoli rRNA inh
C[C@H]1CN([C@@H](C)CO)C(=O)Cc2cc(NC(=O)Nc3ccc(F)cc3)ccc2O[C@H]1CN(C)Cc1ccc(C(=O)Nc2ccccc2N)cc1 | x | x | x | x | x | -56
COc1ccc(S(=O)(=O)Nc2ccc3c(c2)CC(=O)N([C@@H](C)CO)C[C@@H](C)[C@@H](CN(C)C(=O)Nc2ccc(F)cc2)O3)cc1 | x | x | x | x | -3 | 2
CN1CCN(C(=O)C[C@H]2CC[C@@H]3[C@H](COC[C@H](O)CN3S(=O)(=O)c3cccc(F)c3)O2)CC1 | x | x | x | x | -1 | 7
N#Cc1nc(COc2ccc(-c3ccccc3)cc2)oc1NCCCN1CCOCC1 | -2 | 5 | 25 | 3 | -1 | x
Cc1ccccc1-n1c(SCC(=O)O)nc2sc3c(c2c1=O)CCCC3 | 5 | 0 | 36* | 3 | 0 | -4
COc1ccc(-c2csc(NC(=O)c3ccccc3F)n2)cc1 | -9 | -1 | 10 | 1 | 1 | -10
C[C@@H]1CN([C@H](C)CO)C(=O)c2cc(-c3ccccc3F)cnc2O[C@@H]1CN(C)C(=O)C1CCC1 | x | x | x | x | 1 | 5
CC(OC(=O)Cc1ccc(F)cc1)C(=O)NCc1ccc2c(c1)OCO2 (stereo not drawn) | 0 | 0 | 17 | 0 | 1 | -4
O=C(c1ccccc1)c1ccc(OCCOCCN2CCN(Cc3ccccc3)CC2)cc1 | -4 | -1 | 3 | -3 | x | -36*
C[C@H]1CN(C)C(=O)Cc2cc(NS(C)(=O)=O)ccc2O[C@@H]1CN(C)S(C)(=O)=O | x | x | x | x | x | 1
COc1ccc(S(=O)(=O)NCc2ccco2)c2ccccc12 | -4 | -2 | -6 | 0 | 1 | -26*
COc1cc2nc(Nc3ccc(F)cc3)nc(N)c2cc1OC | 4 | 0 | -5 | 15 | 4 | -16*
Cc1noc(NS(=O)(=O)c2ccc(NC(=O)c3cc(=O)c4ccccc4o3)cc2)c1C | 4 | 1 | 9 | 0 | 0 | 5
CCOc1cccc2cc(C(=O)N3CCc4ccccc43)c(=O)oc12 | 0 | 4 | 47* | 3 | 0 | x
O=C(Oc1ccc(/C=N/O)cc1)c1ccccc1Cl | -4 | 0 | -11 | -2 | x | -29*
CC1C=NC(S(=O)(=O)N2CC[C@@H]3[C@H](CO)N(C)c4ccc(C#Cc5ccccc5)cc4[C@@H]32)=N1 (stereo partly drawn) | x | x | x | x | x | -7
Cc1ccc(S(=O)(=O)N(C)C[C@@H]2Oc3ccc(NC(=O)Nc4ccc5c(c4)OCO5)cc3C(=O)N([C@H](C)CO)C[C@@H]2C)cc1 | x | x | x | x | -1 | -1
Cc1csc2nc(CNS(=O)(=O)c3ccc4c(c3)CCCC4)cn12 | 0 | -1 | 36* | -1 | -4 | -6
O=S(=O)(NCc1cc(-c2ccccc2)no1)c1ccccc1 | -3 | 0 | 17 | 2 | x | -23*
CCOC(=O)C1=NNC(C(=O)c2ccccc2)C1c1ccc(C)cc1 (stereo not drawn) | -5 | 0 | 4 | 0 | x | -26*
Cc1ccc(S(=O)(=O)N(C)C[C@@H]2Oc3ncc(C#CC4(O)CCCC4)cc3C(=O)N([C@H](C)CO)C[C@@H]2C)cc1 | x | x | x | x | 0 | 8
COC(=O)c1ccccc1NC(=O)c1ccc2c(c1)CC(C)O2 (stereo not drawn) | -15 | 0 | 9 | -5 | -2 | -29*
C/C(CC(=O)Nc1ccc(C)c(Cl)c1)=N\NC(=O)Cc1ccccc1 | 0 | 0 | -3 | 0 | 3 | x
O=C(CN1CCOCC1)N[C@@H]1CC[C@@H](CCNC(=O)C2CCC2)O[C@H]1CO | x | x | x | x | 10 | 1
Cc1ccccc1-c1cnn(-c2cccc([N+](=O)[O-])c2)c1N | -2 | 4 | 1 | 0 | -6 | -46*
SMILES | DAGLB inhibitor | hiPSC survival | SKN-1 block | MT1-MMP act inh | Cneo AK release | Ecoli rRNA inh
COc1cc(C(=O)NC(=S)NNC(=O)c2ccc3c(c2)OCO3)cc(OC)c1OC | 4 | -1 | -5 | 6 | -5 | -23*
CO[C@H](CN(C)Cc1cc(F)ccc1F)[C@@H](C)CN([C@@H](C)CO)S(=O)(=O)c1ccc(F)cc1 | x | x | x | x | 91* | -1
CC[C@H](C)[C@H](NC(N)=O)C(=O)Nc1ccc(S(=O)(=O)NC(C)C)cc1 | 1 | 1 | 11 | -10 | -3 | -22*
CCCC(=O)Nc1ccc2c(c1)C(=O)N(C)C[C@H](OC)[C@H](C)CN(C(=O)C1CCCC1)[C@@H](C)CO2 | x | x | x | x | 0 | 0
Cc1cccc(NC(=O)c2c([N+](=O)[O-])c(C(C)(C)C)nn2C)c1 | -8 | 0 | 12 | -2 | x | 13
COc1ccc2c3c([nH]c2c1)[C@H](CO)N(S(C)(=O)=O)CC31CCN(Cc2cccc(F)c2)CC1 | x | x | x | x | x | -1
COc1ccc(-c2cc(C(F)(F)F)nc(SCc3cccc(C(=O)O)c3)n2)cc1 | 6 | -1 | 8 | 5 | 11 | -43*
O=C(O)COc1ccccc1C=NNc1ccc([N+](=O)[O-])cc1S(=O)(=O)Nc1ccc(Cl)cc1 | 17 | 0 | 12 | 1 | 2 | -23
Cc1ccc2c(c1)c(C)c(C)n2CC(O)CN1CCOCC1 (stereo not drawn) | 1 | 6 | 39* | 10 | 1 | x
Cn1ncc2c(O/N=C(\N)c3ccc(C(F)(F)F)cc3)ncnc21 | -9 | -1 | -26 | -12 | 0 | -17*
Cc1cccc(-c2ccc([C@H]3[C@H](CO)N4C(=O)CN(C(=O)c5cccnc5)C[C@@H]34)cc2)c1 | x | x | x | x | x | 2
Cc1cc2ccccc2n1CCNC(=O)C(C)C | 3 | -2 | 53* | 26 | 0 | -2
C=C[C@@H](OC)[C@H](OC(=O)Nc1ccc(SC)cc1)c1ccc(OCCO)cc1 | x | x | x | x | -6 | x
O=C(CCCn1c(=S)[nH]c2ccsc2c1=O)Nc1ccc(F)cc1 | -2 | -1 | 6 | 6 | 0 | 0
CCc1nc(N2CCCCC2C)c2oc3ccccc3c2n1 (stereo not drawn) | -14 | -2 | 9 | -10 | 86* | x
C[C@H](CO)N1C[C@H](C)[C@@H](CN(C)S(=O)(=O)c2ccccc2)OCCCC[C@H](C)Oc2ccc(NS(=O)(=O)c3ccccc3)cc2C1=O | x | x | x | x | -1 | -5
CC12N=C3SCc4ccccc4CN3[C@H](c3ccccc3O1)[C@H]2CO[Si](C)(C)C(C)(C)C | x | x | x | x | 9 | x
O=C1/C(=C/c2cccs2)CCC/C1=C\c1cccs1 | -13 | 0 | 38* | -10 | -10 | -15
CCc1ccc([C@@H]2CC=C(C(=O)O)CN2S(=O)(=O)c2ccc(C)cc2)cc1 | 2 | 0 | -2 | 1 | -2 | -23*
Cc1nc([N+](=O)[O-])c(Br)n1CC(=O)c1cccc([N+](=O)[O-])c1 | -3 | -4 | 11 | -2 | x | -39*
C[C@@H]1CN([C@@H](C)CO)S(=O)(=O)c2ccc(C3=CCCCC3)cc2O[C@H]1CN(C)S(=O)(=O)c1ccc(F)cc1 | x | x | x | x | -13 | 3
